Test results as given in PubChem BioAssay AID504383 (The Scripps Research Institute Molecular Screening Center, 2011).
About 1,200 (48%) of roughly 2,500 compounds were called active.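 Rule for the calls: active = mean activation above the low control average plus 3 SD, as set in the primary screen (cut at about 12% in these data); inactive = the rest.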 So high a share suggests a set chosen from earlier hits. This is one part of the list.

Each compound was assayed against Troponin I, cardiac muscle (Homo sapiens) + Troponin T, cardiac muscle (Homo sapiens) + Troponin C, slow skeletal and cardiac muscles (Homo sapiens) (UniProt P19429+P45379+P63316) (assay: cardiac RTF calcium sensitivity activators, confirmation, biochemical, IANBD-TnC fluorescence, triplicate (AID 504383;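 note: 0% = DMSO at 0.472 mM calcium and 100% = DMSO at 2.9 mM calcium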)). Details: IANBD-labeled cardiac RTF, Ca2+ sensitivity fluorescence; at 7.2 µM; stronger effect = higher value; scaled from EC20 to saturating calcium; tested at EC20 calcium, 0.472 mM.
How it was run: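 Material: labelled regulated thin filaments; Reagent: 0.472 mM calcium; Incubation: 15 min compound incubation with filaments at 25 °C; Detection: filament fluorescence intensity; Evaluation: fluorescence increase normalised to calcium controls; Benchmarks: low control EC20 calcium, high control EC100 calcium.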

Structure (SMILES) | activation
COCCNC(=O)CSc1nc(N)c(NC(=O)c2ccccc2F)c(=O)[nH]1 | 11.4% (inactive)
C/C(=N\NC(=O)c1ccccc1)c1ccc(NC(=O)c2cccs2)cc1 | 3.16% (inactive)
Cc1cc(C=O)c(C)n1-c1ccc(Oc2ccc([N+](=O)[O-])cn2)cc1 | 4.85% (inactive)
CCOC(=O)c1sc(=NC(=O)c2cc(OC)c(OC)c(OC)c2)n(C)c1C | 266% (active)
CCOc1ccc(C2C(C#N)=C(N)SC(N)=C2C#N)c(OCC)c1 | 10% (inactive)
Cc1cc(C)c(OCCOCCN2CCNCC2)c(C)c1 | 7.52% (inactive)
CN(CC(=O)N1CCN(c2ncccn2)CC1)S(=O)(=O)c1ccc(Cl)cc1 | 4.61% (inactive)
COc1ccccc1N=C1NC(=O)/C(=C/c2ccc(N(C)C)cc2)S1 | 10.9% (inactive)
O=C(C[n+]1cccc2ccccc21)c1ccccc1 | 10.7% (inactive)
CS/C(=N\S(=O)(=O)c1cccs1)Nc1cccc(Cl)c1C | 61.5% (active)
C=CCNc1nc2c(c(=O)[nH]c(=O)n2C)n1CCCc1ccccc1 | 9.95% (inactive)
CCOc1ccc(-c2nnc(NC(=O)CCCOc3cccc(C)c3)o2)cc1 | 7.1% (inactive)
Cc1ccc(C)c(C(=O)CCC(=O)NCc2ccc(Cl)cc2)c1 | 10.5% (inactive)
CCOC(=O)N1CCC(NC(=O)c2cnn3c2NC(c2ccco2)CC3C(F)(F)F)CC1 (configuration not stated) | 18% (active)
N#CC1(C#N)CC(C=O)=C(N)C1(C#N)CC(=O)c1ccc(F)cc1 (configuration not stated) | 18.1% (active)
NS(=O)(=O)c1cccc(NC(=O)CCc2ccc(S(=O)(=O)N3CCOCC3)cc2)c1 | 84.4% (active)
CN(C(=O)C1CCC1C(=O)O)c1nc(-c2ccc(Cl)s2)cs1 (configuration not stated) | 176% (active)
COCCCNc1c2c3c(cccc3[nH]c1=O)C(=O)c1ccccc1-2 | 13.2% (active)
CCN(CC)c1ccc2cc(-c3nnc(-c4ccccc4)o3)c(=O)oc2c1 | 232% (active)
C=CCn1c(O)c(CN2CCN(Cc3ccccc3)CC2)c(C)c(C#N)c1=O | 3.99% (inactive)
O=C(CSc1nc2cc(Cl)ccc2s1)c1cc2ccccc2o1 | 107% (active)
COC(=O)c1ccc2c(c1)NC1=C(C(=O)CC(C)(C)C1)C(c1ccncc1)N2 (configuration not stated) | 9.24% (inactive)
CCC(CC)C(=O)c1c[nH]c(C(=O)N2CCN(c3ccccc3F)CC2)c1 | 60.8% (active)
Fc1ccc(C2=CC(c3ccc(Br)o3)n3ncnc3N2)cc1 (configuration not stated) | 5.63% (inactive)
CNc1ccc2c3c(cccc13)C(=O)N(C)C2=O | 44.4% (active)

Structure (SMILES) | activation
COc1ccc(OC)c(NC(=O)NCCc2cccc(Cl)c2)c1 | 5.54% (inactive)
CC(C)CC1C(C#N)=C(N)SC(N)=C1C#N | 4.27% (inactive)
CC(=O)c1cc(NC(=O)c2ccccc2)c(=O)oc1/C=C/N(C)C | 11.2% (inactive)
CCN(CC)S(=O)(=O)c1ccc2c(c1)nc(CCC(=O)Nc1ccc3c(c1)OCO3)n2C | 8.98% (inactive)
O=C1S/C(=C\c2ccc(N3CCOCC3)o2)C(=O)N1Cc1c(F)cccc1Cl | 788% (active)
Nc1ccc2c3c(cccc13)C(=O)N(c1ccccc1)C2=O | 10.9% (inactive)
CN(/N=C/c1ccc(N(C)C)cc1)C1=NS(=O)(=O)c2ccccc21 | 32.9% (active)
CCCCCCN1C=CC(=C/C=C(\C#N)C(=O)OCC)C=C1 | 501% (active)
COc1ccc(N=Cc2c(O)c3ccccc3n2C(C)=O)cc1 | 13.7% (active)
CCn1nc(-c2ccccc2)c2nc3ccccc3nc21 | 26.2% (active)
COc1ccccc1NS(=O)(=O)c1cc(NC(=O)c2cc3ccccc3oc2=O)ccc1C | 72.6% (active)
CC(C)C(=O)COc1c2occc2cc2ccc(=O)oc12 | 1.65% (inactive)
CC(=O)C1=C(O)CCCC1=NCc1nc2ccccc2[nH]1 | 2.38% (inactive)
N#C/C(=C/c1ccc(N2CCOCC2)o1)C(=O)Nc1ccccc1 | 2.26% (inactive)
O=C(Nc1cnn(Cc2c(Cl)cccc2Cl)c1)C(c1ccccc1)c1ccccc1 | 4.3% (inactive)
COc1ccc(C2c3ccc(O)cc3Oc3ncn(CCN4CCOCC4)c(=N)c32)cc1OC (configuration not stated) | 23% (active)
O=C(CSC1CC(=O)N(c2ccc(C(=O)O)cc2)C1=O)Nc1ccc2ccccc2c1 (configuration not stated) | 1.35% (inactive)
O=C(c1cc(Cl)ccc1O)N1CCN(S(=O)(=O)c2cccs2)CC1 | 683% (active)
Cn1c(O)c(/C=N/NC(=O)c2cc3ccccc3cc2O)c2ccccc21 | 228% (active)
CCn1c(SCC(=O)NNC(=O)c2ccco2)nnc1-c1ccco1 | -0.46% (inactive)
O=C(NCc1ccc(Cl)cc1)C1CCN(c2cnccn2)CC1 | 68.5% (active)
Cc1ccc(CNc2cccnc2)cc1 | 1.46% (inactive)
COC(=O)c1sccc1Oc1ccc(Cl)cc1N1C(=O)CCC1=O | 8.17% (inactive)
CCCN(CCC)C(=O)C1c2ccccc2Oc2ccccc21 | 16.6% (active)
Cc1ccc(S(=O)(=O)/N=C2/NC(=O)/C(=C/c3cc([N+](=O)[O-])ccc3O)S2)cc1 | 4.75% (inactive)

Structure (SMILES) | activation
CC(=O)N(C(C)=O)N1C(=O)c2cccc3c(N4CCOCC4)ccc(c23)C1=O | 10.5% (inactive)
Cc1cccc(NC2=Nc3ccccc3N3C2=Nc2c(c(C)nn2-c2ccccc2)C3c2ccc(O)c(O)c2)c1 (configuration not stated) | 362% (active)
CCCNC(=O)C12CCC(C)(C(=O)C1Br)C2(C)C (configuration not stated) | 12.4% (active)
Fc1ccc(-c2nnc(-c3ccc(Cl)cc3Cl)o2)cc1 | 54% (active)
Cc1cc(C)n(C2CCCCC2OC(=O)CCc2ccccc2)n1 (configuration not stated) | 35.8% (active)
Cn1cccc1/C=C1\CCC/C(=C\c2cccn2C)C1=O | 15.9% (active)
CN(C)c1ccc(/C=C/c2cc[n+](C)cc2)cc1 | 28.1% (active)
Cc1occc1C(=O)N=Nc1c(O)n(C)c2ccccc12 | 15.2% (active)
CC(=O)Nc1ccc2nc3c(=O)n(C)c(=O)n(C)c3nc2c1 | 18.8% (active)
O=C(O)c1cccc([N+](=O)[O-])c1C(=O)Nc1cccc2ccccc12 | 14.4% (active)
CC(C)C(=O)c1cc2c(cc1NC(=O)c1ccccc1)OCCO2 | 3.91% (inactive)
CCOc1ccc(C2CC(c3c(O)c4ccccc4oc3=O)=NN2c2ccccc2)cc1OC (configuration not stated) | 22.3% (active)
O=C(NCCc1ccccc1)c1ccc(Cl)nc1 | 16.1% (active)
O=C(NCC(=O)N(CC1CCCO1)C1(C(=O)NC2CCCCC2)CCCCC1)c1ccccc1 (configuration not stated) | 8.78% (inactive)
COc1ccc(/C=[N+](\[O-])C2N(c3ccccc3)C(=S)SC2(C)C)cc1OC (configuration not stated) | 5.83% (inactive)
CC1=CC2=NC(=O)/C(=C\c3ccc(-c4cccc(Cl)c4)o3)C(=N)N2O1 | 101% (active)
CC1(C)C2CCC(C2)C1(C)N=C1OC(CCl)CS1 (configuration not stated) | 3.58% (inactive)
CCOc1ccc2noc3c2c1C(=O)c1ccccc1-3 | 3.61% (inactive)
O=C(NN1C(=O)c2ccccc2NC1c1ccco1)c1ccccc1 (configuration not stated) | 3.92% (inactive)
CN(C)c1ccc(NC2=C([N+](=O)[O-])CS(=O)(=O)C2)cc1 | 12.2% (active)
Nc1c(C(=O)c2ccc(Cl)cc2)sc2nsc(SCCN3CCOCC3)c12 | 12.7% (active)
N#Cc1ccc(CSc2nnc(-c3cnccn3)o2)cc1 | 221% (active)
O=C(Cn1ncc2c3ccccc3n(Cc3cccc(Cl)c3)c2c1=O)NCC1CCCO1 (configuration not stated) | 5.86% (inactive)
OCCNCc1cccc(OCc2ccc(Cl)cc2)c1 | 173% (active)
CCOC(=O)c1c(-c2ccccc2)csc1NC(=O)/C(C#N)=C/c1ccc(O)c(OC)c1 | 23.8% (active)

Structure (SMILES) | activation
O=C(Nc1ccccc1)OC1CCC2CC1CCC2OC(=O)Nc1ccccc1 (configuration not stated) | 7.87% (inactive)
c1ccc(-c2cn3nc4c(nc3n2)CCCC4)cc1 | 48.2% (active)
COc1ccc(NC(=O)c2cc(C)on2)cc1OC | 6.63% (inactive)
C[C@H]1CCC(=O)N([C@H](CSc2ccc(Br)cc2)Cc2ccccc2)CC1 | 6.56% (inactive)
CSc1nnnn1-c1c(C)cc(C)cc1C | 3.29% (inactive)
CCN(CC)c1ccc(/C=C2\SC(N)=NC2=O)cc1 | 108% (active)
COC(=O)c1cc2c(=O)c3ccccc3oc2nc1/C=C/N(C)C | 5.31% (inactive)
O=C(/C=C/c1cn(CC(O)CN2CCCCC2)c2ccccc12)c1cccs1 (configuration not stated) | 55.5% (active)
CC(C)(C)c1cc(NCc2ccccn2)n2ncc(-c3ccc(Cl)cc3)c2n1 | 7.76% (inactive)
CN(C)CCOc1ccccc1C(C)(C)C | 4.26% (inactive)
O=C(c1cc(-c2cccs2)nn1-c1ccccc1)N1CCN(S(=O)(=O)c2ccccc2)CC1 | 3.27% (inactive)
O=C(Nc1ccc(S(=O)(=O)Nc2ncccn2)cc1)c1nn(Cc2ccccc2)c(=O)c2ccccc12 | 736% (active)
CC(/C=N/Nc1ccc2nncn2n1)=C\c1ccccc1 | 70.4% (active)
COC(=O)C1=C(C(=O)c2ccc(C)cc2)C(c2ccc(OC)c(OC)c2)n2nnnc2N1 (configuration not stated) | 9.37% (inactive)
CCC1(O)C(=O)OCc2c1cc1n(c2=O)Cc2cc3cc(O)ccc3nc2-1 (configuration not stated) | 16.1% (active)
CCOC(=O)C1=C(COC(=O)c2ccc3ccccc3c2O)NC(=O)NC1C (configuration not stated) | 6.83% (inactive)
Cn1c(CN2CCCC2)nc2cc(NC(=O)COc3ccc([N+](=O)[O-])cc3)ccc21 | 8.98% (inactive)
COCCCn1c(=O)/c(=C\c2cccc(OC)c2OC)s/c1=C(/C#N)C(=O)Nc1ccc(C(=O)O)cc1 | 22.2% (active)
CCN1C(=S)SC(=O)C1=C1C=C(C)N(Cc2ccco2)C(C)=C1 | 8.86% (inactive)
Nc1cccc(N2C(=O)c3cccc4c(N)ccc(c34)C2=O)c1 | 8.12% (inactive)
CCNC(=O)/C(C#N)=C/c1c(N2CCN(Cc3ccc4c(c3)OCO4)CC2)nc2c(C)cccn2c1=O | 9.67% (inactive)
Fc1ccc(OCc2nnc(SCCN3CCOCC3)o2)cc1 | 4.25% (inactive)
